Source: PubChem
The list is not random: actives were taken first. Their share in the collection is about 2%.
HCV core dimer: HCV core protein dimerization inhibition; AID 1899; actives 0.33% (n = 300,000); inhibition, % at 5 µM; TR-FRET GST/Flag-core106 dimerization, 1536-well;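 active = inhibition above the mean of all tested compounds plus 3 SD, set per screening campaign, cut at about 45% in these data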
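test system = GST/Flag-tagged HCV core106 proteins | probe or stimulus = Eu donor and XL665 acceptor anti-tag antibodies | times = compound-protein-antibody incubation 4 h at 22.5 °C | signal = TR-FRET, excitation 340 nm, emission 617 and 671 nm | measure = percent inhibition of core106 dimerization signal | controls = wells lacking GST-core106 and wells with excess unlabelled core106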
FID counter: fluorescent intercalator displacement, NS3 helicase counter-screen; DNA fluorescent intercalator displacement, fluorescence; inhibition, % at 7.9 µM; actives 0.17% (n = 290,000); in the data active = inhibition above about 37%;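 note: 0% = vehicle and 100% = reference compound; higher means more ethidium bromide displaced from hairpin DNA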
MLLE-PAM2 inh: inhibitors of microRNA-mediated deadenylation, human PABP1 MLLE binding. P11940. GST-MLLE / FITC-PAM2 fluorescence polarization. inhibition, % at 20 µM. actives 0.36% (n = 360,000). AID 588489; in the data active = inhibition above about 35%, passing the limit was not always enough;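 note: plate controls were DMSO wells with GST-MLLE for no effect and wells lacking GST-MLLE protein for full effect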
Target sequence (P11940 whole entry, looked up): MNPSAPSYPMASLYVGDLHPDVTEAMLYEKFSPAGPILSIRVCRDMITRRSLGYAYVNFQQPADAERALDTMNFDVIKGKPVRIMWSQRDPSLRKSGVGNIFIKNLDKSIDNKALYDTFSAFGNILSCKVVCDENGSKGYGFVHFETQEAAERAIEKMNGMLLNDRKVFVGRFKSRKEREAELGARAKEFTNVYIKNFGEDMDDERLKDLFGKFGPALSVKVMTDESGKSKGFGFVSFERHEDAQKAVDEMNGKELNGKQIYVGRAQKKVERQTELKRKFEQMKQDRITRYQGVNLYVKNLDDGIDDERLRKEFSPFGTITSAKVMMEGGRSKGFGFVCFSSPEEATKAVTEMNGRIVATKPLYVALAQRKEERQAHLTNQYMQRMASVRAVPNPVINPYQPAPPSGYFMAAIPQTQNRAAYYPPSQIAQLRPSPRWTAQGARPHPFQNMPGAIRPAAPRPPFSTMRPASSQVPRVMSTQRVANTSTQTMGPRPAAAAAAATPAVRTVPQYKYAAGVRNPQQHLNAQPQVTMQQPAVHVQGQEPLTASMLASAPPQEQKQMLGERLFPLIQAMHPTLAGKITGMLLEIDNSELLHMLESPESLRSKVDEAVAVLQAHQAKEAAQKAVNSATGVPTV
eIF4H inh: inhibitors of RNA binding by human eIF4H; Q15056; AID 2012; inhibition, % at 35 µM; actives 0.94% (n = 290,000); eIF4H fluorescence polarization binding assay;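 note: calls also rest on retests at 20 µM and on dose response follow-up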
HCV NS3 hel inh: HCV NS3 helicase inhibition | AID 1800 | NS3 helicase DNA unwinding, Cy5 molecular beacon fluorescence | actives 0.56% (n = 290,000) | inhibition, % at 10.9 µM;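 active = inhibition above the mean of all tested compounds plus 3 SD, set per campaign, cut at about 35% in these data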;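 note: 0% = DMSO wells and 100% = thioflavine S control wells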
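test system = hepatitis C virus NS3 helicase domain fragment enzyme | reagent = annealed dual-labelled DNA beacon duplex, ATP-started | times = 1 h at 25 °C | detection = Cy5 fluorescence, 0 and 60 min reads | read-out basis = percent inhibition from t60/t0 fluorescence ratio | control set = DMSO and thioflavine S | replication = one well per compound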
PABP FP inh: PABP-poly(A) binding inhibition. P11940. PABP-poly(A) RNA binding, fluorescence polarization. inhibition, % at 35 µM. actives 1% (n = 290,000);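 note: calls also rest on retests at 20 µM and on dose response follow-up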
* marks the source's active call; other numbers are inactive results; ? = inconclusive; nt = no result given; + = active, no number. Unless noted, the rule behind the calls is not given here.

SMILES	HCV core dimer	FID counter	MLLE-PAM2 inh	eIF4H inh	HCV NS3 hel inh	PABP FP inh
O=C(O)CCc1ccc(-c2cccs2)n1CCC(=O)O	-13	-17	7	49*	13	72*
Cc1cc(SCc2ccc(Cl)cc2)nc(=O)[nH]1	-2	-6	-2	-4	14	5
COc1ccc(-c2c(C)sc(NC(=O)c3ccnn3C)c2C#N)cc1	71*	-2	9	6	11	-6
CC1(C)CC(N2CCN(Cc3ccccc3)CC2)=CC(=[N+]2CCCCC2)C1	-5	7	-105	8	3	35
CCOC(=O)c1cnc2ccc(OC)cc2c1Nc1ccc(N2CCN(C)CC2)cc1	nt	44*	5	-7	-39	-1
CNc1ncnc2c1ncn2[C@H]1CN(Cc2ccncc2)C[C@@H](CO)O1	nt	nt	3	nt	nt	nt
Cc1ccc(C(=O)N/C(=C\c2ccc(-c3ccc(Cl)cc3)o2)C(=O)NCCCN(C)C)cc1	-17	53*	-7	6	-16	3
Cc1ccc(-n2c(C)cc(/C=C3/C(=N)N4C(c5ccccc5)=CSC4=NC3=O)c2C)cc1	1	-3	-14	31	4	-3
COc1ccc(-c2cc(=O)c3cc(O)ccc3o2)cc1	-11	-10	1	5	3	2
Cc1ccc(-n2c(SCc3cc(=O)n4ccsc4n3)nnc2-c2cccnc2)c(C)c1	10	-29	-47	60*	11	8
CCCC(=O)N1CC2(CCC)CN(C(=O)CCC)CC(CCC)(C1)C2=O	0	-17	10	0	4	-2
CCCCCC(O)C=CC1C(O)CC(O)C1CC=CCCCC(=O)O (stereo unspecified)	nt	nt	-3	nt	nt	nt
O=C(NCCCN1CCOCC1)c1cc2ccccc2cc1O	-5	nt	15	nt	nt	nt
C=CCn1c(O)c(CN2CCN(Cc3ccccc3)CC2)c(C)c(C#N)c1=O	-7	-16	64	126*	0	120
COCCCN(C(=O)c1cc(-c2ccco2)nc2ccccc12)c1c(N)n(Cc2ccccc2)c(=O)[nH]c1=O	11	nt	7	nt	nt	nt
O=C1CCCC2=C1C(c1ccc(Cl)cc1)n1c(s/c(=C\c3ccc4ccncc4c3)c1=O)=N2 (stereo unspecified)	7	-10	-53	55*	10	+
Cc1cc(NCCCN2CCOCC2)n2c(nc3ccccc32)c1C#N	-1	13	-13	80*	7	85*
CN1CCN(C(c2ccccn2)c2cc(Cl)c3cccnc3c2O)CC1 (stereo unspecified)	-8	-6	43*	28	13	-2
CC(C)CN(C(=O)CN(C)C(=O)c1ccco1)c1c(N)n(CC(C)C)c(=O)[nH]c1=O	-4	nt	-51	nt	nt	nt
CCCC(=O)Nc1c(-c2ccccc2)[nH][nH]c1=O	nt	nt	0	nt	nt	nt
O=C(NCc1ccccn1)C1CCN(C2CCN(Cc3cccc(F)c3)CC2)CC1	nt	nt	5	nt	nt	nt
O=C(CC1Sc2ncnn2C1=O)Nc1ccc(Cl)cc1 (stereo unspecified)	12	-18	nt	-1	13	-20
CN1CCN(c2oc(-c3ccccc3)nc2S(=O)(=O)c2ccc(Br)cc2)CC1	-13	14	-9	-4	-82	3
COC(=O)C1CC2=C(CCC2=O)N(c2ccccc2)C1=O (stereo unspecified)	nt	nt	17	nt	nt	nt
CCC(=O)N1CCC1(C)C(=O)Nc1cc(OC)ccc1OC (stereo unspecified)	nt	nt	-9	nt	nt	nt
SMILES	HCV core dimer	FID counter	MLLE-PAM2 inh	eIF4H inh	HCV NS3 hel inh	PABP FP inh
CC(=O)N1CCN=C1SCc1cccc(F)c1	0	6	6	-9	-1	0
O=C1NN(c2ccccc2)C(=O)/C1=C/c1ccc(-c2ccc(C(=O)O)cc2)o1	-7	-15	-20	68*	0	70*
CC1C(=O)N(Cc2cn(Cc3ccco3)nn2)CCS(=O)(=O)N1Cc1ccc(-c2ccc(Cl)cc2)cc1 (stereo unspecified)	nt	nt	-13	nt	nt	nt
Cc1ccc(-n2sc3cc(F)ccc3c2=O)c(C)c1	nt	nt	33	nt	nt	nt
O/N=C\c1cnc(N2CCN(c3ccccc3)CC2)s1	-1	-16	-5	-14	10	-2
CCCCOC(=O)c1cc(=O)[nH]c(=O)[nH]1	-3	0	-5	-4	2	61*
COc1ccc(N2CCCC2=O)cc1S(=O)(=O)N1CCOCC1	nt	nt	-22	nt	nt	nt
